Reference: article PMC8354861 (Bioorganic & Medicinal Chemistry, 2021)
Values after ≈ are worked out from the molar mass of the structure shown. Where two headings read alike, the source gives them in different places.

What was measured:
SARS-CoV-2 = test: Antiviral activity against SARS-CoV-2 in Vero E6 cells; assay type: cell-based
[1] = Stability in simulated intestinal fluid; assay type: in vitro ADME; settings: SIF with pancreatin
How it was run: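 Simulated intestinal fluid was made to the USP recipe: KH2PO4, 0.2 M NaOH and 10 g/L pancreatin, adjusted to pH 6.8. Test compound stock (2 μM in DMF) was diluted into the fluid and incubated at 37 °C for up to 24 h, sampled at 0, 1, 2, 3, 4, 6 and 24 h. Reactions were stopped with ice-cold acetonitrile, centrifuged, and supernatants analysed by HPLC.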

ICR mice = test: Acute toxicity study in ICR mice; assay type: in vivo
How it was run: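 Male ICR mice (28–36 g), 15 animals randomised into five groups of three, fasted 16 h. Each group received one oral gavage dose of test compound at 50, 100, 200, 500 or 1000 mg/kg in 5% DMSO, 5% Solution Hs15 and 90% saline. Mortality was recorded over 7 days; body weight, organ weight and tissue histology were assessed after sacrifice.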

[2] = cynomolgus monkeys; cited from earlier work
[3] = rats; cited from earlier work
[4] = dogs; cited from earlier work
physchem = settings: pH 6

Compound: N#C[C@@]1(c2cc(Cl)c3c(N)ncnn23)O[C@H](CO)[C@@H](O)[C@H]1O [Compound 1a, (2R,3R,4S,5R)-2-(4-amino-5-chloropyrrolo[2,1-f][1,2,4]triazin-7-yl)-3,4-dihydroxy-5-(hydroxymethyl)tetrahydrofuran-2-carbonitrile]
- anti-SARS-CoV-2 activity (in words) (SARS-CoV-2): loss of the anti-SARS-CoV-2 activity

Compound: N#C[C@@]1(c2cc(F)c3c(N)ncnn23)O[C@H](CO)[C@@H](O)[C@H]1O [Compound 1c, (2R,3R,4S,5R)-2-(4-amino-5-fluoropyrrolo[2,1-f][1,2,4]triazin-7-yl)-3,4-dihydroxy-5-(hydroxymethyl)tetrahydrofuran-2-carbonitrile]
- anti-SARS-CoV-2 activity (in words) (SARS-CoV-2): able to inhibit the viral replication
- anti-SARS-CoV-2 activity (in words) (SARS-CoV-2; listed as 3c): moderate anti-SARS-CoV-2 activity

Compound: N#Cc1cc([C@]2(C#N)O[C@H](CO)[C@@H](O)[C@H]2O)n2ncnc(N)c12 [Compound 1d, 4-amino-7-((2R,3R,4S,5R)-2-cyano-3,4-dihydroxy-5-(hydroxymethyl)tetrahydrofuran-2-yl)pyrrolo[2,1-f][1,2,4]triazine-5-carbonitrile]
- anti-SARS-CoV-2 activity (in words) (SARS-CoV-2): loss of the anti-SARS-CoV-2 activity

Compound: OC[C@H]1O[C@@H](c2ccc3c(NO)ncnn23)[C@H](O)[C@@H]1O [Compound 3b, (2S,3R,4S,5R)-2-(4-(hydroxyamino)pyrrolo[2,1-f][1,2,4]triazin-7-yl)-5-(hydroxymethyl)tetrahydrofuran-3,4-diol]
- anti-SARS-CoV-2 activity (in words) (SARS-CoV-2): did not show any antiviral activity

Compound: CC(C)C(=O)O[C@H]1[C@@H](O)[C@](C#N)(c2ccc3c(N)ncnn23)O[C@@H]1CO [Compound 5a, (2R,3S,4R,5R)-5-(4-aminopyrrolo[2,1-f][1,2,4]triazin-7-yl)-5-cyano-4-hydroxy-2-(hydroxymethyl)tetrahydrofuran-3-yl isobutyrate]
- stability in SIF (in words) [1]: good stability

Compound: CC(C)C(=O)OC[C@H]1O[C@@](C#N)(c2ccc3c(N)ncnn23)[C@H](O)[C@@H]1O [Compound 5c, ((2R,3S,4R,5R)-5-(4-aminopyrrolo[2,1-f][1,2,4]triazin-7-yl)-5-cyano-3,4-dihydroxytetrahydrofuran-2-yl)methyl isobutyrate]
- well tolerated oral dosage (ICR mice; single oral dose): up to 1000 mg/kg
- mortality (ICR mice; single oral gavage 50-1000 mg/kg, 7-day observation period): No mortality
- changes in body weight, organ weight, or tissue histology (ICR mice; single oral gavage 50-1000 mg/kg, after sacrifice): No significant changes

Compound: CCC(CC)COC(=O)[C@H](C)N[P@](=O)(OC[C@H]1O[C@@](C#N)(c2cc(F)c3c(N)ncnn23)[C@H](O)[C@@H]1O)Oc1ccccc1 [Compound 7, 2-ethylbutyl ((S)-(((2R,3S,4R,5R)-5-(4-amino-5-fluoropyrrolo[2,1-f][1,2,4]triazin-7-yl)-5-cyano-3,4-dihydroxytetrahydrofuran-2-yl)methoxy)(phenoxy)phosphoryl)-L-alaninate]
- anti-SARS-CoV-2 activity (in words) (SARS-CoV-2): reduced activity

Compound: N#C[C@@]1(c2ccc3c(N)ncnn23)O[C@H](CO)[C@@H](O)[C@H]1O [GS-441524]
- F (oral bioavailability) [2]: 8.3%
- F (oral bioavailability) [3]: 33%
- F (oral bioavailability) [4]: 85%
- solubility (physchem): 105 µg/mL (≈ 360 µM)

Compound: (3R,4S,5R)-2-(4-aminopyrrolo[2,1-f][1,2,4]triazin-7-yl)-2-cyclopropyl-5-(hydroxymethyl)tetrahydrofuran-3,4-diol [Compound 2d]
- Inhibition rate (SARS-CoV-2; at 5 µM): <10%
